Source: ChEMBL document CHEMBL4152387, “Discovery of a Potent Grp94 Selective Inhibitor with Anti-Inflammatory Efficacy in a Mouse Model of Ulcerative Colitis” (J Med Chem, 2018)
Activity calls are given as the source filed them. No cut-off for these calls is given here.

What was measured:
[1] = test system: Mus musculus; experiment: In-vivo inhibition of HSP90/HSP70 pathway in C57BL/6 mouse model of DSS-induced ulcerative colitis assessed as effect on Akt expression in colonic tissues at 10 to 30 mg/kg, ip qd co-administrated with DSS measured on day 7 post dose; type: organism-based
How it was run: (§1)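 DSS colitis in male C57BL/6 mice (3% DSS, 7 days, ip qd 10 or 30 mg/kg, vehicle controls); colons flash-frozen at day 7, homogenized in lysis buffer with protease/phosphatase inhibitors. Equal protein by BCA run on SDS-PAGE, PVDF, 1% BSA block, primary antibodies 37 °C 1 h then 4 °C overnight, DyLight 800 secondary, infrared scan; β-actin loading control.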

[2] = test system: Mus musculus; experiment: Subacute toxicity in C57BL/6 mouse assessed as effect on heart at 30 to 90 mg/kg, ip qd for 2 weeks by hematoxylin and eosin staining analysis; type: organism-based; conditions: in vivo, 336 h
[3] = biological target: T1, Heat shock protein HSP 90-alpha (Homo sapiens, UniProt P07900); experiment: Inhibition of HSP90alpha in human PANC1 cells assessed as up-regulation of Hsp70 at 1 to 5 uM after 36 hrs by Western blot analysis; type: cell-based
How it was run: (§2)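 Panc-1 cells treated 36 h; total protein lysate with protease/phosphatase inhibitors; equal protein by BCA on SDS-PAGE, PVDF, Western blot for Hsp70 and Akt, β-actin loading control; AT13387 reference.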

[4] = biological target: T1, Heat shock protein HSP 90-alpha; experiment: Binding affinity to human His-tagged HSP90alpha N-terminal domain (1 to 236 residues) expressed in Escherichia coli BL21star (DE3) dissociation constant by biolayer interferometry; conditions: read-out: K
How it was run: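 Biotinylated His-tagged N-terminal protein, labelled in PBS pH 7.4 at one molar ratio with excess biotin removed by overnight dialysis, was loaded at 400 nM final onto streptavidin biosensors pre-wetted 10 min in kinetics buffer (PBS, 0.05% BSA, 0.01% Tween-20). Four compound concentrations in kinetics buffer were then tested for binding, with all data collected at 30 °C.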

[5] = test system: Mus musculus; experiment: Anti-inflammatory activity in ip dosed C57BL/6 mouse model of DSS-induced ulcerative colitis assessed reduction in IL6 levels in serum co-administrated once daily with DSS measured on day 7 post dose by ELISA; type: functional, organism-based
How it was run: (§3)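 DSS colitis in male C57BL/6 mice (3% DSS in water, 7 days, ip qd co-dosing, vehicle controls). Serum and colons taken at sacrifice on day 7; colon homogenate supernatants and serum assayed for mouse TNFα and IL-6 by ELISA kits; n = 5 samples per group.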

[6] = species on record: Canis lupus familiaris; experiment: Inhibition of FITC-geldanamycin binding to dog GST-tagged GRP94 N41 deletion mutant (69 to 337 residues) expressed in Escherichia coli BL21star (DE3) at 100 uM after 4 hrs by FP assay relative to control
[7] = test system: Mus musculus; experiment: Anti-inflammatory activity in C57BL/6 mouse model of DSS-induced ulcerative colitis assessed reduction in colonic tissue damage at 10 to 30 mg/kg, ip qd co-administrated with DSS measured on day 7 post dose; type: functional, organism-based
How it was run: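 Male C57BL/6 mice (20−22 g), n = 8 per group, 3% DSS in drinking water 7 days plus ip qd dosing at 10 or 30 mg/kg; vehicle controls. Sacrificed at day 7, colons collected; colon length measured and H&E-stained colon sections examined.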

[8] = test system: Mus musculus; experiment: Anti-inflammatory activity in C57BL/6 mouse model of DSS-induced ulcerative colitis assessed reduction in TLR9 expression in colonic tissues at 10 to 30 mg/kg, ip qd co-administrated with DSS measured on day 7 post dose; type: functional, organism-based; how it was run: as §1
[9] = biological target: T1, Heat shock protein HSP 90-alpha; experiment: Binding affinity to human His-tagged HSP90alpha N-terminal domain (1 to 236 residues) expressed in Escherichia coli BL21star (DE3) by biolayer interferometry
How it was run: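 His-tagged Hsp90N biotinylated in PBS pH 7.4 (one molar ratio), dialysed overnight, immobilized at 400 nM on streptavidin sensors; kinetics buffer PBS, 0.05% BSA, 0.01% Tween-20; four compound concentrations; 30 °C biolayer interferometry.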

[10] = test system: Mus musculus; experiment: Anti-inflammatory activity in C57BL/6 mouse model of DSS-induced ulcerative colitis assessed reduction in body weight loss at 10 to 30 mg/kg, ip qd co-administrated with DSS measured until day 7 post dose; type: functional, organism-based
How it was run: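 Male C57BL/6 mice (20−22 g), n = 8 per group, 3% DSS in drinking water for 7 days with ip qd dosing at 10 or 30 mg/kg; vehicle for normal and disease controls. Body weight, stool consistency and rectal bleeding recorded daily; DAI scored from weight loss, stool consistency and stool blood.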

[11] = test system: Mus musculus; experiment: Subacute toxicity in C57BL/6 mouse assessed as effect on liver at 30 to 90 mg/kg, ip qd for 2 weeks by hematoxylin and eosin staining analysis; type: organism-based; conditions: in vivo, 336 h
[12] = Ratio of Kd for human His-tagged biotinylated HSP90alpha N-terminal domain (1 to 236 residues) to Kd for dog His-tagged biotinylated GRP94 N41 deletion mutant (69 to 337 residues)
[13] = Binding affinity to dog His-tagged biotinylated GRP94 N41 deletion mutant (69 to 337 residues) expressed in Escherichia coli BL21star (DE3) by biolayer interferometry; parameters: species or system Canis lupus familiaris
How it was run: (§4)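 His-tagged Grp94N biotinylated at one molar ratio in PBS pH 7.4, dialysed overnight, loaded at 400 nM on streptavidin biosensors after 10 min prewetting in PBS, 0.05% BSA, 0.01% Tween-20. Four compound concentrations in this buffer tested; binding recorded at 30 °C by biolayer interferometry.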

[14] = biological target: T1, Heat shock protein HSP 90-alpha; experiment: Inhibition of HSP90alpha in human PANC1 cells assessed as akt degradation at 1 to 5 uM after 36 hrs by Western blot analysis; type: cell-based; how it was run: as §2
[15] = species on record: Canis lupus familiaris; experiment: Binding affinity to dog His-tagged biotinylated GRP94 N41 deletion mutant (69 to 337 residues) expressed in Escherichia coli BL21star (DE3) assessed as dissociation constant by biolayer interferometry; how it was run: as §4
[16] = test system: Mus musculus; experiment: Subacute toxicity in C57BL/6 mouse assessed as effect on kidneys at 30 to 90 mg/kg, ip qd for 2 weeks by hematoxylin and eosin staining analysis; type: organism-based; conditions: in vivo, 336 h
[17] = test system: Mus musculus; experiment: Anti-inflammatory activity in ip dosed C57BL/6 mouse model of DSS-induced ulcerative colitis assessed reduction in TNFalpha levels in colonic tissues co-administrated once daily with DSS measured on day 7 post dose by ELISA; type: functional, organism-based; how it was run: as §3

Q: For `CC(C)c1ccc(-c2ccc(N[C@H]3CC[C@H](O)CC3)c(C(N)=O)c2)cc1`, which Activity [1] is on record?
A: Non-Toxic

Q: And the Activity [2]?
A: Non-Toxic

Q: What about the “inhibition (INH)” value [3] of the same molecule?
A: Not Active

Q: What about the koff [4] of the same molecule?
A: 0.0345 s⁻¹

Q: And the Activity [5]?
A: Dose-dependent effect

Q: And the inhibition [6]?
A: 100%

Q: What about the Activity [7] of the same molecule?
A: inactive

Q: And the Activity [8]?
A: Active

Q: And the Kd [9]?
A: 20.6 µM

Q: And the Activity [10]?
A: Active

Q: What about the Activity [11] of the same molecule?
A: Non-Toxic

Q: What about the Ratio [12] of the same molecule?
A: > 1000

Q: And the Kd [13]?
A: 0.0196 µM

Q: What about the “inhibition (INH)” value [14] of the same molecule?
A: Not Active

Q: What about the K [15] of the same molecule?
A: 1.25 ×10⁻² /s

Q: And the Activity [16]?
A: Non-Toxic

Q: And the Activity [17]?
A: Dose-dependent effect
